The target in series [1] is T1, Cytochrome P450 3A (Homo sapiens, UniProt P08684+P20815+Q9HB55+P24462). The series is described as follows: Time-dependent inhibition of CYP3A in human liver microsomes assessed as midazolam 1'-hydroxylation using midazolam as substrate by LC-MS/MS analysis in presence of NADPH. Type of series: ADME. A digest of the protocol:
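HLM (1.25 mg/mL for midazolam) were preincubated in duplicate with carfilzomib 0, 0.5, 1, 3, 5, 8 µM plus an NADPH-generating system for 0–30 min. Mixtures were diluted 25-fold into pH 7.4 phosphate/MgCl2/EDTA buffer containing midazolam 40 µM and NADPH system for 5 min. Residual activity by LC-MS/MS gave KI and kinact.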
On the technique in general: Liver microsomes are vesicles of endoplasmic reticulum, rich in cytochrome P450 enzymes.

Series [2] deals with Cytochrome P450 2C9 (Homo sapiens, UniProt P11712). In words: Drug metabolism in pooled human hepatocytes assessed as disapperance rate at 1 uM by LC-MS/MS analysis in presence of 10 uM CYP2C9 inhibitor sulfaphenazole.
In series [3] the target is T2, CYP3A (Homo sapiens, UniProt P08684+P20815+P24462+Q9HB55). The series is described as follows: Inhibition of CYP3A in human liver microsomes assessed as substrate metabolite formation using testosterone as substrate measured after 5 mins by LC-MS/MS analysis. Type of series: ADME. The following applies: probe testosterone. A digest of the protocol:
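Pooled HLM from 16 donors were incubated at 37°C in duplicate with carfilzomib 0.01–10 µM and probe substrate at about its Km. Substrates were phenacetin, amodiaquine, diclofenac, S-mephenytoin, dextromethorphan, testosterone and midazolam. Protein was 0.1 mg/mL, or 0.05 mg/mL with midazolam. Reactions ran 5 min without preincubation, then were quenched with acetonitrile. Metabolites were measured by LC-MS/MS relative to 0.5% acetonitrile controls.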

The target in series [4] is Cytochrome P450 3A4 (Homo sapiens, UniProt P08684). The series is described as follows: Decrease in CYP3A4 activity in human hepatocytes assessed as 6-betahydroxytestosterone formation using testosterone as substrate at 2.5 uM incubated for 3 days prior to substrate challenge for 30 mins by LC-MS/MS analysis. Type of series: ADME, cell-based, Hepatocyte. The following applies: 0.5 h. The essentials: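 Hepatocytes from 3 donors were plated on collagen I and cultured 2 days, then treated 3 days with carfilzomib (0.1–2.5 µM), 0.08% DMSO, rifampicin 20 µM or β-naphthoflavone 20 µM, renewed daily. Cells were then incubated in serum-free medium in triplicate with testosterone 200 µM (CYP3A, 30 min, 6β-hydroxytestosterone) or phenacetin 100 µM (CYP1A2, 60 min, acetaminophenol). Products were measured by LC-MS/MS and expressed relative to DMSO.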

Series [5] is described as follows: Cmax in human patient with relapsed solid tumor at 20 mg/m'2, iv administered on days 1, 2, 8, 9 15 and 16 of 28-day cycle over 2 to 10 mins measured on day 1 of cycle 1 by LC-MS/MS analysis. Type of series: ADME, organism-based. More on the design: route intravenous. The following applies: in vivo. The essentials:
(§1)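 Patients with relapsed solid tumors (n=3) received carfilzomib IV at 20 mg/m2. Plasma was sampled on Days 1 and 16 of Cycle 1 before dosing, at end of administration, and at 5, 15, 30 min and 1, 2, 4 h after. Samples underwent solid phase extraction and LC-MS/MS with d10-carfilzomib internal standard over 0.100–200 ng/mL. Parameters were derived noncompartmentally (constant IV infusion model) from actual elapsed time from infusion start.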

A short description of series [6]: Drug excretion in urine of iv dosed human patient with relapsed and refractory hematological malignancies assessed as morpholino-hPhe metabolite formation administered on days 1, 2, 8, 9, 15 and 16 of 28-day cycle over 2 to 10 mins by LC-MS/MS analysis. Type of series: ADME, organism-based. The following applies: in vivo.
The target of series [7] is T1, Cytochrome P450 3A. The series is described as follows: Drug metabolism in pooled human hepatocytes assessed as disapperance rate at 1 uM by LC-MS/MS analysis in presence of 10 uM CYP3A inhibitor ketoconazole. Type of series: ADME, cell-based, Hepatocyte. The essentials: (§2)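 Pooled human hepatocytes in suspension (~0.5 x 10^6 viable cells/mL) were incubated with 1 µM carfilzomib at 37°C under 5% CO2, with or without isoform-selective CYP chemical inhibitors. Reactions were quenched with acetonitrile at 0, 15, 30, 60 and 120 min. Carfilzomib was quantified by non-validated LC-MS/MS after protein precipitation.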

Series [8] in a line: AUC infinity in human patient with relapsed solid tumor at 20 mg/m'2, iv administered on days 1, 2, 8, 9, 15 and 16 of 28-day cycle over 2 to 10 mins measured on day 16 of cycle 1 by LC-MS/MS analysis. Also noted: time infinity, route intravenous. Particulars: plasma; call rule not given here. Type of series: ADME, organism-based. The essentials:
as §1

Series [9] addresses Cytochrome P450 2D6 (Homo sapiens, UniProt P10635). In words: Drug metabolism in pooled human hepatocytes assessed as disapperance rate at 1 uM by LC-MS/MS analysis in presence of 10 uM CYP2D6 inhibitor quinidine. Type of series: ADME, cell-based, Hepatocyte. The essentials: as §2
Series [10] can be described thus: AUC last in human patient with relapsed solid tumor at 20 mg/m'2, iv administered on days 1, 2, 8, 9, 15 and 16 of 28-day cycle over 2 to 10 mins measured on day 16 of cycle 1 by LC-MS/MS analysis. Type of series: ADME, organism-based. More on the design: route intravenous, time 0 - last. Particulars: plasma. The essentials: as §1
Series [11] in a line: Drug excretion in urine of human multiple myeloma patient with normal renal function at 15 mg/m'2, iv on days 1, 2, 8, 9, 15 and 16 of 28-day cycle over 2 to 10 mins by LC-MS/MS analysis relative to total drug dose. Type of series: ADME, organism-based. The following applies: read-out: Drug excretion. A digest of the protocol: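 Urine was collected 0–5 h and 5–24 h after dosing on Cycle 1 Day 1, with acetonitrile added at 25% of sample volume. Carfilzomib and metabolites were quantified by LC-MS/MS (carfilzomib and M15 4.00–2000 ng/mL, M14 10.0–5000 ng/mL) and expressed as percent of dose.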

Series [12] deals with T2, CYP3A. In words: Inhibition of CYP3A in human liver microsomes assessed as substrate metabolite formation using midazolam as substrate preincubated with microsomes for 30 mins prior to substrate addition measured after 5 mins by LC-MS/MS analysis. Type of series: ADME. Particulars: probe midazolam. A digest of the protocol: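 HLM (16-donor pool) were preincubated 30 min with carfilzomib 0.01–10 µM before addition of midazolam or testosterone at about Km. Metabolite formation was measured by LC-MS/MS after 5 min, in duplicate, relative to 0.5% acetonitrile controls.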

Series [13] has as its target T3, Cytochrome P450 2C8 (Homo sapiens, UniProt P10632).
T3 sequence (P10632 whole entry): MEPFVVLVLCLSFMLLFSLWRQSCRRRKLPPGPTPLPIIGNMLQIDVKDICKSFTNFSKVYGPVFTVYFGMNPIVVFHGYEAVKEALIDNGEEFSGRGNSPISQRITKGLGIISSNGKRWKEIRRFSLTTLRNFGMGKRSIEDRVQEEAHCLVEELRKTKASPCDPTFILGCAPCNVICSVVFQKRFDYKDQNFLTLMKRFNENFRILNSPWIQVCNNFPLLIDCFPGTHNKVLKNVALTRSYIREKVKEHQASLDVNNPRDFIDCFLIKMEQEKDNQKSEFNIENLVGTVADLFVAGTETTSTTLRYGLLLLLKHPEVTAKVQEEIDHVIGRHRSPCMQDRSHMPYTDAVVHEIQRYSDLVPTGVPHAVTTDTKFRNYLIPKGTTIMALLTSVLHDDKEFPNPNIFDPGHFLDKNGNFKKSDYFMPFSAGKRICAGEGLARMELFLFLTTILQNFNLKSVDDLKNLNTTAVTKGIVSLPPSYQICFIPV
In words: Drug metabolism in pooled human hepatocytes assessed as disapperance rate at 1 uM by LC-MS/MS analysis in presence of 30 uM CYP2C8 inhibitor montelukast. Type of series: ADME, cell-based, Hepatocyte. The essentials: as §2

Cytochrome P450 2D6, sequence (P10635 whole entry): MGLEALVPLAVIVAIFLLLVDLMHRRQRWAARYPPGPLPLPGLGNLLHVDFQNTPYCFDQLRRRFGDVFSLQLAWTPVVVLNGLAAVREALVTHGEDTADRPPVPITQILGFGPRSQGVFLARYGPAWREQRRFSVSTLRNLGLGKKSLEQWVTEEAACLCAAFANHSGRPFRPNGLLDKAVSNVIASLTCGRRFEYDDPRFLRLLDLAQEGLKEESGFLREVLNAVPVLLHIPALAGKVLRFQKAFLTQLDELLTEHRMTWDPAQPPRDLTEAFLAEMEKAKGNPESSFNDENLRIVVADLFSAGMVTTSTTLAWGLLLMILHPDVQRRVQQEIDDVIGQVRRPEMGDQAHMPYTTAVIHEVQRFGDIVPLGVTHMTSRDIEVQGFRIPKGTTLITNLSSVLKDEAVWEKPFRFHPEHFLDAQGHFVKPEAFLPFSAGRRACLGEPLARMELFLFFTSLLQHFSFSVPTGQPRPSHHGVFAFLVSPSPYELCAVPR
Cytochrome P450 3A4, sequence (P08684 whole entry): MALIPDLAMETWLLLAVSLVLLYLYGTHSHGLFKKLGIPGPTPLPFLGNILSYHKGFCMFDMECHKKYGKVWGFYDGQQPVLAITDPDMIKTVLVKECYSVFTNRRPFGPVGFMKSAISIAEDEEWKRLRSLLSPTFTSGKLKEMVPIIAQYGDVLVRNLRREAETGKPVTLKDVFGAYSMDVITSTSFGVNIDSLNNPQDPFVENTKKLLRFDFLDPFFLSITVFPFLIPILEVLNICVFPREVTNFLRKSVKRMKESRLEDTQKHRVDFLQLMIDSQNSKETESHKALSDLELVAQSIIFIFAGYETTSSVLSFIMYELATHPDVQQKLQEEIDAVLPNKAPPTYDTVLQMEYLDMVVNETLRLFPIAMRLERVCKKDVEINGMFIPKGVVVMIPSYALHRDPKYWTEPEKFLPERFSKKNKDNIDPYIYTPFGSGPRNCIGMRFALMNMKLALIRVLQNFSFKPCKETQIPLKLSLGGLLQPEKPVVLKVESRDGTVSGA
Cytochrome P450 2C9, sequence (P11712 whole entry, looked up): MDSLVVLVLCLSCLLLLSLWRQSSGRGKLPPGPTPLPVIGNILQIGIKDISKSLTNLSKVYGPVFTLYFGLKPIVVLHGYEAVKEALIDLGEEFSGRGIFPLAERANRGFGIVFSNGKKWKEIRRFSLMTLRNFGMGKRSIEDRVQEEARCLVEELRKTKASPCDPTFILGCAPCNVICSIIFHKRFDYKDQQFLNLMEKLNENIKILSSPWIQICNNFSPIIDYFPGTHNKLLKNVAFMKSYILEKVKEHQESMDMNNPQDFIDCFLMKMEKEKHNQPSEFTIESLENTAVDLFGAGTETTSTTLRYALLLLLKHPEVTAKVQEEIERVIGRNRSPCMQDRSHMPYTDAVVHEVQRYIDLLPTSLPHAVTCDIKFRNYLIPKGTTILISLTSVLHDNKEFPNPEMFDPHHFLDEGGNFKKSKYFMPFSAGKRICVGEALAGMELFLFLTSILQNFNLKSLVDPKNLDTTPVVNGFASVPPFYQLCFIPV

As usually defined, the IC50 is the concentration at which inhibition is half-maximal. As a reminder, the Cmax is the peak of the concentration-time curve. Usually AUC(0-inf) stands for total exposure, with the tail of the curve extrapolated. The term AUC(0-t) denotes exposure summed from dosing to a finite time, without extrapolation to infinity. A higher AUC(0-t) goes with more exposure. As for `CC(C)C[C@H](NC(=O)[C@H](CCc1ccccc1)NC(=O)CN1CCOCC1)C(=O)N[C@@H](Cc1ccccc1)C(=O)N[C@@H](CC(C)C)C(=O)[C@@]1(C)CO1` [CARFILZOMIB], the “inhibition (INH)” value in series [1] is given as “Active”; in series [4], 45%. Moreover, the Drug metabolism in series [2] stood at 0.0073 min⁻¹; in series [7], 0.012 min⁻¹; in [9] it was 0.013 min⁻¹; in series [13], 0.014 min⁻¹. Also, the half-maximal inhibitory concentration (IC50) at 5 min in series [3] was more than 10000 nM; in [12], 490 nM. Further, in [5], the Cmax is 2760 ng/mL. Further, the Drug excretion result in [6] is reported as “metabolite_detected”. The compound also registered an AUC(0-inf) in series [8] of 301 ng·h/mL. This compound also registered an AUC(0-t) in [10] of 301 ng·h/mL. In series [11], the dose excreted is less than 1%.

Source of the values: ChEMBL document CHEMBL3526139, “Clinical pharmacokinetics, metabolism, and drug-drug interaction of carfilzomib” (Drug Metab Dispos, 2013).
